Laboratory results as given in the array DNA melting data of Ke et al. (doi:10.1101/2024.01.08.574731).

Columns and labels:
[1] = folding enthalpy; higher = less favourable; fluorescence melt of hairpins on a sequencing array, two-state fit; details: sodium 0.088 M
Summary of the method: (§1)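 In 50 mM Na-HEPES pH 8.0 containing 25 mM NaCl, hairpins from the library on a sequenced MiSeq flow cell were imaged for Cy3 fluorescence at 2.5 °C steps up to 60 °C, with Cy3 and quencher oligos annealed. After normalisation to pre-quench Cy3 and to control constructs, two-state fits with bootstrapping gave melting temperature and folding enthalpy. Four replicates were combined by inverse-variance weighting, and fitted temperatures were shifted up by 9.35 °C to match UV melts.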

[2] = melting temperature; fluorescence melt of hairpins on a sequencing array, two-state fit, raised by 9.35 °C to match UV melts; details: sodium 0.088 M
Summary of the method: as §1

Row | Sequence | folding enthalpy [1] | Tm [2]
1 | GATCTCCACGGAGATC ((((((....)))))) | -39.2 kcal/mol | 55.9 °C
2 | GATCTCCATAGAGATC ((((((....)))))) | -33.4 kcal/mol | 56.8 °C
3 | GATCTCCCGGGAGATC ((((((....)))))) | -52.9 kcal/mol | 58.3 °C
4 | GATCTCCGCAGAGATC ((((((....)))))) | -34.6 kcal/mol | 57.8 °C
5 | GATCTCCGGAGAGATC ((((((....)))))) | -39.4 kcal/mol | 52.7 °C
6 | GATCTCCGTCGAGATC ((((((....)))))) | -41.3 kcal/mol | 51 °C
7 | GATCTCCGTTGAGATC ((((((....)))))) | -35.6 kcal/mol | 52.6 °C
8 | GATCTCCTCCGAGATC ((((((....)))))) | -42.5 kcal/mol | 51.4 °C
9 | GATCTCCTTGGAGATC ((((((....)))))) | -47.6 kcal/mol | 60.5 °C
10 | GATCTCGACTGAGATC ((((((....)))))) | -45.9 kcal/mol | 55.8 °C
11 | GATCTCGATCGAGATC ((((((....)))))) | -48.5 kcal/mol | 56.9 °C
12 | GATCTCGCATGAGATC ((((((....)))))) | -44.8 kcal/mol | 61.6 °C
13 | GATCTCGCCTGAGATC ((((((....)))))) | -36.8 kcal/mol | 54 °C
14 | GATCTCGCGGGAGATC ((((((....)))))) | -33.1 kcal/mol | 52.4 °C
15 | GATCTCGCTCGAGATC ((((((....)))))) | -44.8 kcal/mol | 57.5 °C
16 | GATCTCGGAAACGAGATC (((((((....))))))) | -45.5 kcal/mol | 64.3 °C
17 | GATCTCGGAGAGATC ((((((...)))))) | -33.3 kcal/mol | 67.4 °C
18 | GATCTCGGGAGAGATC ((((((....)))))) | -41.6 kcal/mol | 63.2 °C
19 | GATCTCGGTCGAGATC ((((((....)))))) | -41.5 kcal/mol | 56.2 °C
20 | GATCTCGGTGAGATC ((((((...)))))) | -12.9 kcal/mol | 55.9 °C
21 | GATCTCGTAAGAGATC ((((((....)))))) | -35.3 kcal/mol | 68.4 °C
22 | GATCTCGTATGAGATC ((((((....)))))) | -46.5 kcal/mol | 59.2 °C
23 | GATCTCGTGAGAGATC ((((((....)))))) | -31 kcal/mol | 66.9 °C
24 | GATCTCGTTAGAGATC ((((((....)))))) | -39.9 kcal/mol | 65.1 °C

Row | Sequence | folding enthalpy [1] | Tm [2]
25 | GATCTCGTTTGAGATC ((((((....)))))) | -32.9 kcal/mol | 55.6 °C
26 | GATCTCTAAGGAGATC ((((((....)))))) | -34.9 kcal/mol | 53.8 °C
27 | GATCTCTAATGAGATC ((((((....)))))) | -46.5 kcal/mol | 49.9 °C
28 | GATCTCTATCGAGATC ((((((....)))))) | -39.4 kcal/mol | 51.1 °C
29 | GATCTCTCATGAGATC ((((((....)))))) | -44.1 kcal/mol | 52.3 °C
30 | GATCTCTCCCGAGATC ((((((....)))))) | -41.2 kcal/mol | 52.1 °C
31 | GATCTCTCGGAGATC ((((((...)))))) | -37.1 kcal/mol | 55.6 °C
32 | GATCTCTCTGAGATC ((((((...)))))) | -37.5 kcal/mol | 55.4 °C
33 | GATCTCTGACGAGATC ((((((....)))))) | -30.5 kcal/mol | 50 °C
34 | GATCTCTGAGAGATC ((((((...)))))) | -32.5 kcal/mol | 52.1 °C
35 | GATCTCTGAGGAGATC ((((((....)))))) | -43.4 kcal/mol | 55.8 °C
36 | GATCTCTGATGAGATC ((((((....)))))) | -33.3 kcal/mol | 51.3 °C
37 | GATCTCTGTGAGATC ((((((...)))))) | -42.6 kcal/mol | 54.9 °C
38 | GATCTCTGTTGAGATC ((((((....)))))) | -41 kcal/mol | 54.3 °C
39 | GATCTCTTAGGAGATC ((((((....)))))) | -38.1 kcal/mol | 54.2 °C
40 | GATCTCTTCGGAGATC ((((((....)))))) | -42.6 kcal/mol | 54.5 °C
41 | GATCTCTTGAGAGATC ((((((....)))))) | -32.4 kcal/mol | 53.8 °C
42 | GATCTCTTGCGAGATC ((((((....)))))) | -42.4 kcal/mol | 51.9 °C
43 | GATCTGAAACAGATC ((((((...)))))) | -31.6 kcal/mol | 46.3 °C
44 | GATCTGAAAGCAGATC ((((((....)))))) | -26.4 kcal/mol | 42.1 °C
45 | GATCTGAACGCAGATC ((((((....)))))) | -26.1 kcal/mol | 46.3 °C
46 | GATCTGAAGTCAGATC ((((((....)))))) | -39.1 kcal/mol | 47.7 °C
47 | GATCTGAATCCAGATC ((((((....)))))) | -37.8 kcal/mol | 46 °C
48 | GATCTGACAGCAGATC ((((((....)))))) | -28.6 kcal/mol | 44.7 °C

Row | Sequence | folding enthalpy [1] | Tm [2]
49 | GATCTGACCCAGATC ((((((...)))))) | -37.4 kcal/mol | 47.7 °C
50 | GATCTGACCTCAGATC ((((((....)))))) | -38.9 kcal/mol | 49.3 °C
51 | GATCTGACGCAGATC ((((((...)))))) | -29.5 kcal/mol | 47.3 °C
52 | GATCTGACGTCAGATC ((((((....)))))) | -42.6 kcal/mol | 55.5 °C
53 | GATCTGACTCCAGATC ((((((....)))))) | -33.9 kcal/mol | 46.6 °C
54 | GATCTGACTTCAGATC ((((((....)))))) | -34.2 kcal/mol | 49.2 °C
55 | GATCTGAGACCAGATC ((((((....)))))) | -32.9 kcal/mol | 44.5 °C
56 | GATCTGAGCACAGATC ((((((....)))))) | -29 kcal/mol | 49.5 °C
57 | GATCTGAGCGCAGATC ((((((....)))))) | -24.7 kcal/mol | 48.5 °C
58 | GATCTGAGGACAGATC ((((((....)))))) | -26.1 kcal/mol | 46.3 °C
59 | GATCTGAGTCCAGATC ((((((....)))))) | -30 kcal/mol | 46.7 °C
60 | GATCTGATACAGATC ((((((...)))))) | -39.4 kcal/mol | 48.7 °C
61 | GATCTGATCACAGATC ((((((....)))))) | -36.8 kcal/mol | 50.4 °C
62 | GATCTGCACACAGATC ((((((....)))))) | -43.9 kcal/mol | 51.6 °C
63 | GATCTGCATCAGATC ((((((...)))))) | -30.6 kcal/mol | 47.8 °C
64 | GATCTGCATCCAGATC ((((((....)))))) | -42 kcal/mol | 46.7 °C
65 | GATCTGCCCCAGATC ((((((...)))))) | -33.6 kcal/mol | 49.2 °C
66 | GATCTGCCGAAAGGCATC (((..(((....)))))) | -6.41 kcal/mol | 24.6 °C
67 | GATCTGCCGACAGATC ((((((....)))))) | -29.7 kcal/mol | 50.1 °C
68 | GATCTGCCTTCAGATC ((((((....)))))) | -30.7 kcal/mol | 49 °C
69 | GATCTGCGAAAGCAATC (((.(((....)))))) | -12.2 kcal/mol | 27.8 °C
70 | GATCTGCGGCAGATC ((((((...)))))) | -46.3 kcal/mol | 50.2 °C
71 | GATCTGCGGTCAGATC ((((((....)))))) | -32.9 kcal/mol | 49.7 °C
72 | GATCTGCGTCAGATC ((((((...)))))) | -29.4 kcal/mol | 49.6 °C

Row | Sequence | folding enthalpy [1] | Tm [2]
73 | GATCTGCTCGCAGATC ((((((....)))))) | -47.5 kcal/mol | 62.6 °C
74 | GATCTGCTGCAGATC ((((((...)))))) | -41.4 kcal/mol | 50.4 °C
75 | GATCTGCTTACAGATC ((((((....)))))) | -42.8 kcal/mol | 51.8 °C
76 | GATCTGCTTCAGATC ((((((...)))))) | -36.6 kcal/mol | 48.7 °C
77 | GATCTGCTTCCAGATC ((((((....)))))) | -33.4 kcal/mol | 48.5 °C
78 | GATCTGGAGCAGATC ((((((...)))))) | -28.1 kcal/mol | 45.4 °C
79 | GATCTGGATGCAGATC ((((((....)))))) | -35.5 kcal/mol | 50.8 °C
80 | GATCTGGCAGCAGATC ((((((....)))))) | -41.8 kcal/mol | 51.3 °C
81 | GATCTGGCTCAGATC ((((((...)))))) | -35.5 kcal/mol | 49.1 °C
82 | GATCTGGGAAACTAGATC (((((.(....).))))) | -32.2 kcal/mol | 42.4 °C
83 | GATCTGGGAACAGATC ((((((....)))))) | -39.8 kcal/mol | 54.5 °C
84 | GATCTGGGCCAGATC ((((((...)))))) | -51.8 kcal/mol | 53.2 °C
85 | GATCTGGGTACAGATC ((((((....)))))) | -38.7 kcal/mol | 57.7 °C
86 | GATCTGGTAGCAGATC ((((((....)))))) | -36.6 kcal/mol | 52.2 °C
87 | GATCTGGTCACAGATC ((((((....)))))) | -40.3 kcal/mol | 62.1 °C
88 | GATCTGGTGCCAGATC ((((((....)))))) | -46.6 kcal/mol | 52.2 °C
89 | GATCTGTAAGCAGATC ((((((....)))))) | -49.9 kcal/mol | 51.4 °C
90 | GATCTGTACACAGATC ((((((....)))))) | -37.4 kcal/mol | 54.6 °C
91 | GATCTGTAGTCAGATC ((((((....)))))) | -35.5 kcal/mol | 49.1 °C
92 | GATCTGTCTACAGATC ((((((....)))))) | -47.5 kcal/mol | 54.9 °C
93 | GATCTGTGAACAGATC ((((((....)))))) | -43 kcal/mol | 52.9 °C
94 | GATCTGTGACAGATC ((((((...)))))) | -31.5 kcal/mol | 48.8 °C
95 | GATCTGTGTCAGATC ((((((...)))))) | -34.1 kcal/mol | 50.6 °C
96 | GATCTGTTGCAGATC ((((((...)))))) | -36.5 kcal/mol | 48.7 °C
